Compound activity from PubChem BioAssay.
hiPSC survival: hiPSC single-cell survival enhancement; ATPlite luminescence; 100% = ROCK inhibitor wells, 0% = DMSO; AID 602274; actives 0.044% (n = 360,000); survival enhancement, % at 20 µM; in the data active = survival enhancement above about 18%;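 note: cells exposed to compounds for 16 hours before the ATP read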
Rev-erbA mod: modulators of human Rev-erb alpha DNA binding; P20393; Rev-erbα–FITC-DNA binding, fluorescence polarization, 90 min; activity, % at 10 µM; actives 0.79% (n = 370,000);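 active = activity above about 14%, limit read from the data; passing the limit was not always enough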;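 note: 0% = DMSO wells with 35 nM protein and 100% = DMSO wells with 750 nM protein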
Target sequence (P20393 whole entry, looked up): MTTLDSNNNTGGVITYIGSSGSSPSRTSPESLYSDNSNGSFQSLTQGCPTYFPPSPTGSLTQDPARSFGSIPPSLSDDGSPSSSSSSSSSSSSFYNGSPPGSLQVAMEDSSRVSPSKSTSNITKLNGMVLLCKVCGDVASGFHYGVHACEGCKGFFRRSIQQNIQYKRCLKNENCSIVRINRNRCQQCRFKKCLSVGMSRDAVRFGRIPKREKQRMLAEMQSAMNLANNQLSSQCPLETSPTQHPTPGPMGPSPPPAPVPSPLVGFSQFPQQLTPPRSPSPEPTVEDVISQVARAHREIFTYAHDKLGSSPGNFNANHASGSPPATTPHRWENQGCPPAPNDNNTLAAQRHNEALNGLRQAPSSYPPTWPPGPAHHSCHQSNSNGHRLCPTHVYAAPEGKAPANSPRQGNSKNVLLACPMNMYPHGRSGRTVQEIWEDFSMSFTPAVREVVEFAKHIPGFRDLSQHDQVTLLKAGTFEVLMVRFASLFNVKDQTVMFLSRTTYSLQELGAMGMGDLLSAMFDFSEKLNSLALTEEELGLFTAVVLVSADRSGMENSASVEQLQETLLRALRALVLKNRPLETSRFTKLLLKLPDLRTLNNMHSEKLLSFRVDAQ
T cruzi inh: T. cruzi replication inhibition. T. cruzi beta-gal in NIH3T3, luminescence, 90 h. inhibition, % (concentration not given with the values). actives 1.4% (n = 300,000);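 active = mean inhibition across valid replicates above about 55%, limit read from the data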;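 note: signal also drops with host cell toxicity which is not excluded here; 0% = plate median of DMSO wells and 100% = zero luminescence signal; higher percent means less beta-gal luminescence so fewer parasites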
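Incubation – ≥90 h infection period, 3 h prior cell attachment · System – NIH/3T3 fibroblasts plus reporter T. cruzi · Doses – compound pinned at 50 nL/well, DMSO · Read-out basis – percent inhibition of parasite-derived β-gal signal · Signal – luminescent β-galactosidase signal after 60 min lysis · Also added – 5000 T. cruzi trypomastigotes/well · Medium – Low-serum DMEM with 2% FBS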
TAG inh: reduces triacylglycerol accumulation in H9c2 cells; inhibition, % at 12.5 µM; actives 0.66% (n = 230,000); AID 651582; Nile Red lipid (TAG) fluorescence; cells loaded with 200 µM oleic acid;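 active = pattern-corrected inhibition of lipid staining of at least 50% with the nuclear-stain viability signal not falling by more than 50%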;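 note: 0% = DMSO wells and 100% = triacsin C control wells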
PG9 binder: PG9 antibody binding by small molecule; actives 0.43% (n = 360,000); inhibition, % at 6.7 µM; TR-FRET gp120-PG9 antibody binding; AID 624416; in the data active = inhibition above about 8.5%
MIN6 prolif: inducers of beta-cell replication in MIN6 cells | MIN6 cells proliferation, ATPlite luminescence, 48 h; cells starved in 0.2% serum; 100% = growth in 10% serum | proliferation, % at 10 µM | actives 0.29% (n = 330,000) | AID 2380;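 active = compounds whose signal lies at least 3.5 SD above the mean of all wells on their plate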;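 note: 0% = DMSO-treated cells in low-serum medium and 100% = 10% serum control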
* marks the source's active call; other numbers are inactive results; . = no result given. Hits are enriched below; roughly 2.9% of the tested compounds scored in any of these assays.

SMILES	hiPSC survival	Rev-erbA mod	T cruzi inh	TAG inh	PG9 binder	MIN6 prolif
COc1cccc(-c2cnc3c(NC=O)cc(-c4cccc(NC(C)=O)c4)cn23)c1	1	-5	.	25	-2	.
Cc1nn(Cc2ccc(C(=O)NC(C)(C)C)o2)c(C)c1Br	2	1	-29	.	-1	-4
CCc1cccc2c(C(=O)COC(=O)c3ccc([N+](=O)[O-])s3)c[nH]c12	1	3	64*	.	-2	-5
COc1cccc(NC(=O)Cn2c(=O)n(-c3ccccc3)c(=O)c3oc4ccccc4c32)c1	0	-2	30	.	-1	-2
CN1CCN(C(=O)c2ccc(N(C)S(=O)(=O)c3cccs3)cc2)CC1	0	5	28	2	-2	-1
COC(=O)c1cc(C(=O)Nc2ccc(S(=O)(=O)NC(C)(C)C)cc2)cc([N+](=O)[O-])c1	0	1	56*	.	2	1
COc1cccc(/C=N\NC(=O)c2ccc(Cn3cc(Br)c([N+](=O)[O-])n3)o2)c1O	0	0	64*	34	-3	-5
CCOc1ccc(Nc2ncnc3ccc([N+](=O)[O-])cc23)cc1	0	-2	59*	-8	0	0
COC(=O)CN1C(=O)[C@H]2[C@@H](c3ccc(C)o3)N3C(=O)CN(Cc4ccc(-c5ccccc5)cc4)C(=O)[C@@]3(C)[C@H]2C1=O	0	3	-3	-8	2	3
CSC1=NCCN1C(=O)Cc1cccs1	1	6	6	3	-1	3
CCN(CC)c1nc(SCCOC(=O)Nc2ccccc2)nc(N(CC)CC)n1	-1	2	68*	.	0	-4
CCCc1nc2ccccc2c(C(=O)OCC(=O)N2CCc3ccccc32)c1CC	7	-4	58*	.	1	-5
CCOc1ccc(OCC)c(NC(=O)CN2CCC(NC(=O)c3cccc(F)c3)CC2)c1	0	-4	29	.	-2	-5
O=C(CCNC(=O)C1CCN(S(=O)(=O)c2ccc(F)cc2)CC1)NCc1ccccc1Cl	1	-3	16	.	-1	4
COc1ccc(/C(O)=C2/C(=O)C(=O)N(CCN(C)C)C2c2ccccc2)cc1Cl (centres undefined)	3	-3	2	.	8.7*	2
Fc1ccc(C(CCCn2nnc(-c3cccnc3)n2)c2ccc(F)cc2)cc1	0	-4	62*	-9	0	-6
Oc1c(C(Nc2ccccn2)c2cccnc2)cc(Cl)c2cccnc12 (centres undefined)	-1	-4	55*	.	0	0
COc1cccc(C2=NOC(C(=O)NCc3ccccc3)C2)c1 (centres undefined)	-2	0	-41	.	2	.
CCc1ccc2oc(-c3ccc(OC)cc3)cc(=Nc3c(C)n(C)n(-c4ccccc4)c3=O)c2c1	-1	-7	64*	-6	-1	-7
Cc1cc(C)c2c3c(sc2n1)C(c1cccc(F)c1)C(C#N)=C(N)O3 (centres undefined)	-1	1	72*	.	2	-6
CCc1nc(Nc2ccncc2)c2oc3ccccc3c2n1	-1	-11	66*	.	-2	1
CC(=O)Nc1cccc(C(=O)/C=C/c2cccs2)c1	-1	5	-4	.	-1	.
O=C(C1=C[C@@H](c2ccc(Br)cc2)C[C@@H](OCCCCO)O1)N1CCN(Cc2ccc3c(c2)OCO3)CC1	-1	8	24	-10	0	-8
COc1ccc(CCNC(=O)CCC(=O)Nc2ccc3nc(N4CCN(C)CC4)cc(C)c3c2)cc1OC	-1	-6	29	-7	-1	2
OCCCNc1nnc(-c2ccccc2)c2ccccc12	0	-9	6	.	0	-2
SMILES	hiPSC survival	Rev-erbA mod	T cruzi inh	TAG inh	PG9 binder	MIN6 prolif
CC(=O)Nc1cccc(NC(=O)c2cc(-c3cccnc3)nc3ccc(Br)cc23)c1	2	4	-6	.	8	-4
CCOC(=O)c1c(C)[nH]c(C(=O)OC(C)C(=O)Nc2ccc(C)cc2)c1C (centres undefined)	-1	-3	.	-11	3	.
Cc1cc(NC(=O)c2ccc(Cl)c(S(=O)(=O)N3CCOCC3)c2)no1	0	-3	6	-6	-3	4
Cc1cc(Nc2c(C)n(C)n(-c3ccccc3)c2=O)n2c(nc3ccccc32)c1C#N	1	0	-13	.	-4	-1
COc1cccc(N2C(C(C)=O)=NN(c3ccccc3)C2c2ccc(N3CCOCC3)cc2)c1 (centres undefined)	-1	-2	77*	.	-1	0
CCN(CC)S(=O)(=O)c1ccc(C(=O)NCc2ccc(C)cc2)cc1	-1	0	1	4	0	-2
O=C1[C@H]2[C@@H](c3ccc(Cl)cc3)N3C(=O)N(c4cccc(F)c4)C(=O)[C@@]3(Cc3ccc(Cl)cc3)[C@H]2C(=O)N1C1CCCCC1	-2	.	61*	48	.	-7
COc1cc(C(=O)Nc2nc(C)c(Cc3ccc4c(c3)OCO4)s2)cc(OC)c1OC	-2	4	6	.	0	-5
CCN1CCCc2cc(CN(CCN3CCOCC3)C(=S)Nc3ccc(OC)c(OC)c3)ccc21	0	-2	45	-4	-2	0
Cc1scc2c1N(C(=O)CN1CCN(C)CC1)c1ccccc1NC2=O	0	-7	-26	-2	0	-4
CCC(C)n1ncn(-c2ccc(N3CCN(c4ccc(OCC5COC(Cn6cncn6)(c6ccc(Cl)cc6Cl)O5)cc4)CC3)cc2)c1=O (centres undefined)	-3	0	55*	36	0	-7
N#CC1(NC(=O)Cn2ncc(Cl)c(Cl)c2=O)CCCCC1	0	1	63*	18	1	-8
O=C(OCCOc1cccc(Cl)c1)c1cc(S(=O)(=O)N2CCCCC2)ccc1N1CCOCC1	0	11	65*	-65	1	-7
CC(=O)c1cc(-c2ccccc2)n(CC(=O)NCc2ccccc2)c1C	.	-8	.	.	.	.
Cc1nn(Cc2cccc(F)c2)c(C)c1NC(=O)c1ccc(COc2ccccc2Cl)cc1	-4	0	57*	.	-1	-5
Cc1nc2scc(-c3ccccc3)c2c(=O)n1N=C1C=CC(=O)C=C1	.	1	67*	.	1	-5
Cc1cccc(/N=C2/NC(=O)C(Cc3ccccc3)S2)n1 (centres undefined)	0	5	8	0	8	-2
O=C(O)CC(CNC(=O)C1CCCN1C(=O)OCc1ccccc1)c1ccccc1 (centres undefined)	1	-1	4	.	-2	-2
Nc1cccc2c1C(=O)c1ccc(Cl)cc1C2=O	1	0	.	3	-4	.
C=CCC(NC(=O)c1ccc(C#N)cc1)C(=O)NCCC (centres undefined)	1	1	.	3	0	-5
